M1 antagonist: M1 muscarinic receptor (rat) antagonism. B-score at 10 µM. actives 3.4% (n = 64,000). CHO-M1 cells, Fluo-4 calcium, ACh EC80 antagonist mode; active compounds read low;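 active = calcium fluorescence response, raw or row-and-column corrected B-score, differing from the plate sample mean either way at a set confidence level, mostly lower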
MT1-MMP txn act: MT1-MMP promoter transcription activation | HT1080 MT1-MMP promoter luciferase reporter, luminescence, overnight; active compounds read high | activation factor at 10 µM | actives 0.16% (n = 86,000);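 active = activation factor of at least 2 for MT1-MMP transcription at 10 µM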
M1 ag: agonists of M1 muscarinic receptor | CHO-M1 cells, Fluo-4 calcium fluorescence, agonist mode; active compounds read high | AID 626 | actives 3% (n = 64,000) | B-score at 10 µM;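 active = fluorescence rise, raw or as B-score row- and column-corrected plate score, outside the 99.7% band of its plate's samples, either direction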
RORa activator: activators of human nuclear receptor RORA; actives 1.5% (n = 65,000); CHO-K1 Gal4-RORA LBD luciferase reporter, luminescence; percent increase over mock-subtracted basal signal; activation, % at 10 µM; AID 560;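 active = activation above the mean of all tested compounds plus 3 SD, cut at about 49% in these data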;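 note: 0% = DMSO-treated RORA cells and 100% = added signal equal to DMSO minus mock-transfected cells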
Target sequence (P35398 whole entry, looked up, the tested form may be a part): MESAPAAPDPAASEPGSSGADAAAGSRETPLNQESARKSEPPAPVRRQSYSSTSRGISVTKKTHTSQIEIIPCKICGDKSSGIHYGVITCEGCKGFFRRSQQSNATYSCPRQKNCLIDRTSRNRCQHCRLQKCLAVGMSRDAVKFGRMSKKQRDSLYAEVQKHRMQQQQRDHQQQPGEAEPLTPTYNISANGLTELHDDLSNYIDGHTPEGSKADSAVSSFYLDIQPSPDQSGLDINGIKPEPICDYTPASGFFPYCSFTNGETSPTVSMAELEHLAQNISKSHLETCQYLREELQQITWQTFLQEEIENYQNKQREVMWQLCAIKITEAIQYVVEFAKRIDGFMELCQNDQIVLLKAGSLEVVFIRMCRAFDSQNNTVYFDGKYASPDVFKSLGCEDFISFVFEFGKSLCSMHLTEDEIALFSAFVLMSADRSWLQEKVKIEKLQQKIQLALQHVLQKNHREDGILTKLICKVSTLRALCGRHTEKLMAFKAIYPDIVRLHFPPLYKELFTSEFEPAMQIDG
SF-1 act: activates the human nuclear receptor SF-1 | Q13285 | CHO-K1 Gal4-SF-1 LBD luciferase reporter; % increase over DMSO SF-1-specific signal | activation, % at 10 µM | actives 1.9% (n = 65,000);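 active = activation above the mean activation of all tested compounds plus 3 SD, cut at about 50% in these data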
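Compound – one dose, 10 µM compound, 1% DMSO · Test system – transient Gal4-SF-1 LBD reporter, CHO-K1 · Input – 4,000 cells in each well · Read-out basis – percent activation relative to DMSO median and mock-transfected background · Replicates – single measurement per compound · Technique – steady-glow luciferase luminescence, read after 15 min reagent incubation · Timing – 20 h compound treatment, 37 °C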
The depositor's hits bear a star; x = no result given. Sampled rows, rich in hits. Any-hit rate of the full collection: about 6.3%.

SMILES	M1 antagonist	MT1-MMP txn act	M1 ag	RORa activator	SF-1 act
COc1ccccc1C(=O)N1CCNC(=O)C1CC(=O)Nc1cccc(C)c1 (configuration not stated)	x	1.2	x	x	x
CC(c1nc2ccccc2o1)N1C(=O)c2ccccc2C1=O (configuration not stated)	x	1.3	x	x	x
Cc1ccc(N2C(=O)C3ON(c4ccccc4)C(c4ccncc4)C3C2=O)cc1 (configuration not stated)	0.066	1.2	0.75	4	-10
CC(C)c1nc2sc3c(SCC(=O)NCc4ccco4)ncnc3c2c2c1CCC2	-0.26	1	-0.03	-6	2
C=C(C)CSc1nnc([C@@H](NC(=O)OC(C)(C)C)C(C)CC)o1 (some centres not stated)	-0.11	1.2	-1	-11	-14
Cc1ccc2nc(N3CCN(S(=O)(=O)c4ccc(C)c(Cl)c4)CC3)c(C#N)cc2c1	x	1.2	x	x	x
CC1(C)CNC(=O)c2sc(N3CCCCC3)nc2C1	-0.27	1.5	4.6	51*	30
O=C(Nc1cnccn1)C1c2ccccc2Oc2ccccc21	-0.48	1.1	-0.41	-10	-2
CCCCN1CC(O)=C(c2nc3ccccc3s2)C1=N	1.4	1.5	-0.21	30	74*
Cc1noc(C)c1C(=O)OCC(=O)c1ccc[nH]1	-1.2	1.2	-0.61	18	14
O=C(O)c1cc2ccc3ccccc3c2oc1=O	x	0.9	x	x	x
COc1ccccc1OCCn1cc(C(=O)c2ccco2)c2ccccc21	-0.46	1.2	4.6*	-23	-21
Cc1c(C(=O)O)sc(=S)n1CCOc1ccccc1	-0.03	1.1	-0.31	-3	-16
CC(=O)c1cccc(NC(=O)NCCS(C)=O)c1 (configuration not stated)	0.42	1	-0.0032	18	-8
COc1ccccc1NC(=O)Nc1ccnn1C1CCCCC1	0.0059	1.1	-0.041	22	-8
O=C(Nc1ccc2c(c1)OCO2)c1c(F)cccc1F	0.54	1.3	-0.0033	25	58*
CCN(CC)c1ccc(NC(=O)c2ccc(Br)o2)cc1	x	1	x	102*	39
CCOC(=O)CNC(=O)CSc1ncnc2c1cnn2-c1ccccc1	-0.94	0.9	-1.2	29	-24
O=C(NCc1cccs1)c1noc2c1CCCC2	-0.39	1.1	-0.22	55*	4
C=CCNc1ncnc2c1cnn2-c1ccc(C)cc1C	-0.11	1.3	0.13	19	16
CCOC(=O)c1cnc(SC)nc1Sc1cc(Cl)ccc1Cl	x	1.1	x	x	x
Nc1nonc1C(=O)NCCNCc1cc(Br)ccc1OCc1ccccc1F	-0.99	0	2.8*	-38	-46
CC(C)(C)n1ncc2c(=O)n(CC(=O)NC3CCCCC3)cnc21	-0.34	1.4	1	24	68*
CCN(CC)C(=O)CSc1ncnc2c(-c3cccs3)nsc12	0.37	1.3	0.98	12	68*
CCOC(=O)CC(=O)CSc1nnc2c(n1)[nH]c1ccccc12	-0.53	x	-1.2	45	53*
SMILES	M1 antagonist	MT1-MMP txn act	M1 ag	RORa activator	SF-1 act
CCSc1nnc(Nc2ccccc2)s1	0.27	1.4	-0.16	17	54*
CCc1ccc(NC(=O)c2cc(C(C)C)on2)cc1	0.012	1.1	0.29	62*	11
CN(C)c1ccc(NC(=O)CN2CCN(S(=O)(=O)c3cc(Cl)ccc3Cl)CC2)cc1	-0.8	1.1	-0.52	8	19
COCCN(C(C)=O)c1nnc(-c2ccccn2)s1	-0.7	1.2	0.1	18	16
CC(=O)c1ccc(Oc2ncnc3sccc23)c(CN2CCOCC2)c1	0.029	x	-2.8*	-21	1
COc1cccc(NC(=O)COc2ccccc2C(N)=O)c1	1.2	0.9	-0.73	15	62*
O=c1c2cccc3c(N4CCOCC4)ccc(c32)c2nc3ccccc3n12	-0.27	1.5	7.2*	8	44
CC(C)(C)n1ncc2c(=O)n(CC(=O)NCc3ccc(F)cc3)cnc21	-0.028	0.8	-0.42	67*	92*
O=C(Nc1ccc(NC(=O)c2ccco2)nc1)c1ccccn1	1.3	x	1.6	27	52*
COc1ccc(C(=O)n2nc(C)cc2Nc2ccccc2)cc1	x	2.1*	x	x	x
O=C(CCN1C(=O)CSC1=O)Nc1ccccc1	x	1.2	x	-18	-8
COc1ccccc1-c1nnc(NC(C)=O)s1	0.11	1.4	0.27	78*	14
Cc1ccccc1-c1nnc(-c2ccc(Br)cc2)o1	0.95	1.7	0.75	32	77*
CC(C)C(C(=O)N1CCOCC1)N1C(=O)c2ccccc2C1=O (configuration not stated)	-0.61	1.1	0.0065	-23	7
O=C(NCc1ccco1)c1ccccc1NS(=O)(=O)c1ccc(Br)s1	x	1.1	x	x	x
O=C(c1ccc(Cl)cc1)N1CCN(c2nc(N3CCCCC3)nc(N3CCCCC3)n2)CC1	0.35	x	-0.28	x	x
c1ccc2c(c1)CCCN2c1nc2ccccc2n2cnnc12	0.085	1.8	-0.93	37	54*
Cn1c(SCc2ccc(C#N)cc2Cl)nc2ccccc21	0.028	1.6	0.04	82*	37
Cc1ccccc1-n1c(C)nnc1SCc1nc2ccccc2s1	-0.89	1.5	-0.23	58*	55*
O=C(CSC1=NCCS1)N1CCOCC1	2.1*	1.2	-1.5	-20	-6
CCOC(=O)N1CCN(S(=O)(=O)c2cc(Br)cc3c2N(C(C)=O)C(C)C3)CC1 (configuration not stated)	0.13	1.1	-0.035	-15	4
CCOc1ccc(C2C(C#N)=C(N)SC(N)=C2C#N)cc1OC	1	1.2	64*	-18	-4
COc1ccc(O)c(C(=O)c2cc(C#N)c(=O)n(-c3c(C)n(C)n(-c4ccccc4)c3=O)c2)c1	-0.74	1.1	5.8*	6	6
CCSc1nnc(NC(=O)c2ccco2)s1	0	1.3	-0.93	53*	22
COc1ccc(CCNC(=O)c2ccc(=O)[nH]n2)cc1OC	0.97	1	-0.027	-16	7
SMILES	M1 antagonist	MT1-MMP txn act	M1 ag	RORa activator	SF-1 act
COc1ccc(-c2nnc(SC(C)C(=O)Nc3ccc4c(c3)OCCO4)o2)cc1 (configuration not stated)	0.52	1.6	0.22	25	50*
c1ccc(CNc2ncnc3c2cnn3-c2ccccc2)cc1	0.12	1.2	-0.32	91*	77*
COc1cccc(OCc2nnc(SCC(=O)OCc3ccccc3)o2)c1	0.65	1	0.078	49*	7
CC1(C)CC(=O)c2sc(N3CCCCC3)nc2C1	x	1.6	x	36	13
COc1ccc(-c2cc(C(F)F)n3ncc(C(=O)NCC4CCCO4)c3n2)cc1 (configuration not stated)	-0.26	1.1	0.48	15	-13
O=C(CSc1ncc(-c2ccc(F)cc2)[nH]1)N1CCCCC1	-0.94	1.2	0.19	24	30
CCN(c1ccccc1)c1ncnc2c1cnn2-c1ccccc1	-0.038	1.6	0.45	59*	59*
